Experiments:
[1] = system: Plasmodium falciparum; test: Inhibition of [3H]hypoxanthine incorporation in Plasmodium falciparum K1; format: functional, organism-based
Method in brief: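 K1 (chloroquine-resistant) parasites cultured in RPMI-1640 with 5% sodium bicarbonate and 10% type O human serum. DMSO stocks were serially diluted 10-fold in medium, covering a 10^6-fold range. Infected erythrocytes at 1–2% parasitemia and 1.5% hematocrit were incubated at 37 °C in a candle jar for 24 h. [3H]hypoxanthine was then added for a further 24 h, cells harvested and scintillation counted. IC50 from nonlinear logistic fit versus untreated control.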

[2] = system: Mus musculus; test: Ratio of average life span of compound-treated mice (100 mg/kg, ip, 3 days) to that of mice treated with 4''-butoxy-2,4-dimethoxychalcone (comp.41); format: functional
Method in brief: (§1)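 Swiss albino mice (male, 4 weeks, ~25 g) inoculated ip with 10^7 P. berghei ANKA parasitized erythrocytes (day 0). Test compound 100 mg/kg/day ip in DMSO, days 1–3, three mice per compound. Control infected groups: DMSO or 4'-butoxy-2,4-dimethoxychalcone (100 mg/kg in DMSO, ip, days 1–3), or chloroquine (52 mg/kg ip in 0.5% Tween buffer pH 7.4, day 1). Survival followed; ratio of mean life spans.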

[3] = system: Mus musculus; test: Ratio of average life span of compound-treated mice (100 mg/kg, ip, 3 days) to that of mice receiving DMSO (T/C-untreated); format: functional; method in brief: as §1
[4] = Ratio of average life span of compound-treated mice (100 mg/kg, ip, 3 days) to that of mice treated with chloroquine (T/C-CQ); format: functional; method in brief: as §1

Row | SMILES | IC50 ([1]; Plasmodium falciparum, 48 h) | further results
1 | O=C(/C=C/c1ccc(C(F)(F)F)cc1)c1ccc(O)cc1O | 26.5 µM | –
2 | O=C(/C=C/c1ccc(Cl)cc1)c1ccc(O)cc1 | 38 µM | –
3 | CCOc1ccc(C(=O)/C=C/c2ccc(C)cc2)cc1 | 38 µM | –
4 | O=C(/C=C/c1ccc(Cl)cc1)c1ccc(O)cc1O | 12.3 µM | T/C 41 [2]: 1.48; T/C untreated [3]: 1.41; T/C-CQ [4]: 0.71
5 | COc1ccc(C(=O)/C=C/c2ccc(C(F)(F)F)cc2)c(OC)c1 | 5.9 µM | T/C 41 [2]: 1.67; T/C untreated [3]: 1.67; T/C-CQ [4]: 0.84
6 | O=C(/C=C/c1cccc2ccccc12)c1ccc(O)cc1O | 24.8 µM | –
7 | COc1ccc(C(=O)/C=C/c2ccc(F)cc2)c(OC)c1 | 322 µM | –
8 | O=C(/C=C/c1ccc([N+](=O)[O-])cc1)c1ccc(O)cc1 | 20.4 µM | –
9 | O=C(/C=C/c1ccccc1)c1ccc(O)cc1 [4'-HYDROXYCHALCONE] | 29.6 µM | –
10 | CCOc1ccc(C(=O)/C=C/c2ccc(C(F)(F)F)cc2)cc1 | 24 µM | –
11 | COc1ccc(/C=C/C(=O)c2ccc(OC)cc2OC)cc1 [METOCHALCONE] | 128 µM | –
12 | CCOc1ccc(C(=O)/C=C/c2ccc(C#N)cc2)cc1 | 540 µM | –
13 | CCOc1ccc(C(=O)/C=C/c2ccc(OC)cc2)cc1 | 33 µM | –
14 | O=C(/C=C/c1ccnc2ccccc12)c1ccc(O)cc1 | 51 µM | –
15 | O=C(/C=C/c1cccc(Cl)c1)c1ccc(O)cc1 | 33.1 µM | –
16 | COc1ccc(C(=O)/C=C/c2ccccc2)c(OC)c1 | 55.5 µM | –
17 | O=C(/C=C/c1ccc(Cl)cc1Cl)c1ccc(O)cc1 | 24.5 µM | –
18 | CCN(CC)CCCC(C)Nc1ccnc2cc(Cl)ccc12 (configuration not stated) [CHLOROQUINE] | – | T/C 41 [2]: 1.71; T/C untreated [3]: 1.81
19 | O=C(/C=C/c1ccc(Cl)c(Cl)c1)c1ccc(O)cc1 | 18.4 µM | T/C 41 [2]: 0.81; T/C untreated [3]: 1.28; T/C-CQ [4]: 0.71
20 | CCOc1ccc(C(=O)/C=C/c2ccc(F)cc2)cc1 | 24.1 µM | –
21 | COc1ccc(C(=O)/C=C/c2ccc(Cl)c(Cl)c2)c(OC)c1OC | 14.5 µM | T/C 41 [2]: 1.53; T/C untreated [3]: 1.47; T/C-CQ [4]: 0.8
22 | CCCCOc1ccc(C(=O)/C=C/c2ccc(OC)cc2OC)cc1 | 108 µM | T/C untreated [3]: 1.08; T/C-CQ [4]: 0.57
23 | COc1ccc(/C=C/C(=O)c2ccc(OC)c(OC)c2OC)cc1 | 25 µM | –

Row | SMILES | IC50 ([1]; Plasmodium falciparum, 48 h) | further results
24 | COc1ccc(C(=O)/C=C/c2ccc(F)cc2Cl)c(OC)c1 | 600 µM | –
25 | COc1ccc(C(=O)/C=C/c2ccc(F)cc2)cc1 | 14.4 µM | T/C 41 [2]: 1.83; T/C untreated [3]: 2.2; T/C-CQ [4]: 1.22
26 | COc1ccc(C(=O)/C=C/c2ccc(F)cc2)c(OC)c1OC | 9.5 µM | T/C 41 [2]: 1.37; T/C untreated [3]: 1.37; T/C-CQ [4]: 0.69
27 | CCc1ccc(/C=C/C(=O)c2ccc(OC)c(OC)c2OC)cc1 | 16.5 µM | –
28 | COc1ccc(/C=C/C(=O)c2ccc(O)cc2)cc1 | 32.2 µM | –
29 | CCOc1ccc(C(=O)/C=C/c2ccc([N+](=O)[O-])cc2)cc1 | 39 µM | –
30 | COc1ccc(C(=O)/C=C/c2ccc(F)cc2F)c(OC)c1OC | 18.5 µM | –
31 | COc1ccc(/C=C/C(=O)c2ccc(O)cc2O)c(OC)c1 | 56.4 µM | –
32 | COc1ccc(C(=O)/C=C/c2ccc(-c3ccccc3)cc2)c(OC)c1OC | 26.2 µM | –
33 | O=C(/C=C/c1cnc2ccccc2c1)c1ccc(O)cc1 | 41 µM | –
34 | COc1ccc(C(=O)/C=C/c2cnc3ccccc3c2)cc1 | 4.8 µM | T/C 41 [2]: 1.03; T/C untreated [3]: 0.98; T/C-CQ [4]: 0.49
35 | CCCCc1ccc(/C=C/C(=O)c2ccc(O)cc2)cc1 | 20.9 µM | –
36 | O=C(/C=C/c1ccc2ccccc2c1)c1ccc(O)cc1 | 27.5 µM | –
37 | COc1ccc(C(=O)/C=C/c2ccc(O)cc2)cc1 | 7 µM | T/C 41 [2]: 1.47; T/C untreated [3]: 1.41; T/C-CQ [4]: 0.7
38 | COc1ccc(C(=O)/C=C/c2ccc(F)cc2F)cc1 | 26.8 µM | –
39 | COc1ccc(C(=O)/C=C/c2ccnc3ccccc23)c(OC)c1OC | 60 µM | –
40 | COc1ccc(C(=O)/C=C/c2ccnc3ccccc23)cc1 | 43 µM | –
41 | COc1ccc(/C=C/C(=O)c2ccc(OC)cc2OC)c(OC)c1 | 2.1 µM | T/C 41 [2]: 0.98; T/C untreated [3]: 0.98; T/C-CQ [4]: 0.5
42 | COc1ccc(C(=O)/C=C/c2ccc(C)cc2)c(OC)c1 | 93.8 µM | –
43 | O=C(/C=C/c1ccccc1Cl)c1ccc(O)cc1 | 61.7 µM | –
44 | COc1ccc(C(=O)/C=C/c2cnc3ccccc3c2)c(OC)c1 | 2.2 µM | T/C 41 [2]: 1.29; T/C untreated [3]: 1.29; T/C-CQ [4]: 0.65
45 | COc1ccc(C(=O)/C=C/c2ccccc2Cl)c(OC)c1OC | 41.5 µM | –
46 | CCOc1ccc(C(=O)/C=C/c2ccc(N(C)C)cc2)cc1 | 30 µM | –

Row | SMILES | IC50 ([1]; Plasmodium falciparum, 48 h) | further results
47 | Cc1cccc(/C=C/C(=O)c2ccc(O)cc2)c1 | 25.8 µM | –
48 | COc1ccc(C(=O)/C=C/c2ccc(OC)cc2OC)cc1 | 6.4 µM | T/C 41 [2]: 0.97; T/C untreated [3]: 0.92; T/C-CQ [4]: 0.46
49 | COc1ccc(C(=O)/C=C/c2ccc(C(F)(F)F)cc2)c(OC)c1OC | 3 µM | T/C 41 [2]: 1.46; T/C untreated [3]: 1.46; T/C-CQ [4]: 0.74
50 | COc1ccc(C(=O)/C=C/c2ccnc3ccccc23)c(OC)c1 | 27 µM | –
51 | COc1ccc(C(=O)/C=C/c2ccc([N+](=O)[O-])cc2)c(OC)c1OC | 22.5 µM | –
52 | CCOc1ccc(C(=O)/C=C/c2ccc(OC)cc2OC)cc1 | 30 µM | –
53 | Cc1ccc(/C=C/C(=O)c2ccc(O)cc2)cc1 | 25.4 µM | –
54 | COc1ccc(C(=O)/C=C/c2ccc(Cl)c(Cl)c2)c(OC)c1 | 298 µM | –
55 | CCOc1ccc(C(=O)/C=C/c2ccnc3ccccc23)cc1 | 100 µM | –
56 | COc1ccc(C(=O)/C=C/c2ccc(Br)cc2)c(OC)c1 | 542 µM | –
57 | CCOc1ccc(C(=O)/C=C/c2cnc3ccccc3c2)cc1 | 24.9 µM | –
58 | CCOc1ccc(C(=O)/C=C/c2ccccc2)cc1 | 43 µM | –
59 | O=C(/C=C/c1ccnc2ccccc12)c1ccc(O)cc1O | 92.8 µM | –
60 | CCOc1ccc(C(=O)/C=C/c2ccc(Cl)cc2Cl)cc1 | 96 µM | –
61 | O=C(/C=C/c1ccc2ccccc2c1)c1ccc(O)cc1O | 20 µM | T/C 41 [2]: 1.2; T/C untreated [3]: 1.91; T/C-CQ [4]: 1.05
62 | O=C(/C=C/c1ccccn1)c1ccc(O)cc1 | 16.3 µM | T/C 41 [2]: 1.03; T/C untreated [3]: 0.99; T/C-CQ [4]: 0.49
63 | COc1ccc(C(=O)/C=C/c2ccc([N+](=O)[O-])cc2)c(OC)c1 (stereo in doubt; 115) | – | IC50 [1]: 100 µM
64 | COc1ccc(C(=O)/C=C/c2ccc(Cl)cc2Cl)c(OC)c1 | 18.8 µM | –
65 | COc1ccc(C(=O)/C=C/c2ccc(Cl)cc2)c(OC)c1 | 342 µM | –
66 | COc1ccc(C(=O)/C=C/c2ccc(C)cc2)cc1 | 70 µM | –
67 | COc1ccc(C(=O)/C=C/c2ccc(N(C)C)cc2)c(OC)c1 (stereo in doubt; 103) | – | IC50 [1]: 55.3 µM
68 | COc1ccc(/C=C/C(=O)c2ccc(OC)c(OC)c2OC)c(OC)c1 | 16.5 µM | –
69 | COc1ccc(C(=O)/C=C/c2ccc(Cl)cc2)c(OC)c1OC | 14.5 µM | –

Row | SMILES | IC50 ([1]; Plasmodium falciparum, 48 h) | further results
70 | O=C(/C=C/c1ccccn1)c1ccc(O)cc1O | 19.7 µM | T/C 41 [2]: 0.93; T/C untreated [3]: 1.47; T/C-CQ [4]: 0.81
71 | COc1ccc(C(=O)/C=C/c2cccc3ccccc23)c(OC)c1 | 320 µM | –
72 | O=C(/C=C/c1ccc(C(F)(F)F)cc1)c1ccc(O)cc1 | 30.4 µM | –
73 | CCOc1ccc(C(=O)/C=C/c2ccc(F)cc2F)cc1 | 28.1 µM | –
74 | COc1ccc(C(=O)/C=C/c2ccc(C(F)(F)F)cc2)cc1 | 19 µM | –
75 | COc1ccc(C(=O)/C=C/c2ccc(F)cc2F)c(OC)c1 | 6.2 µM | T/C 41 [2]: 1.04; T/C untreated [3]: 1.04; T/C-CQ [4]: 0.52
76 | COc1ccc(C(=O)/C=C/c2ccccc2)c(OC)c1OC | 15.8 µM | –
77 | O=C(/C=C/c1ccc(F)cc1)c1ccc(O)cc1 | 21.7 µM | –
78 | O=C(/C=C/c1ccncc1)c1ccc(O)cc1O | 122 µM | –
79 | CCc1ccc(/C=C/C(=O)c2ccc(OC)cc2OC)cc1 | 2.4 µM | T/C 41 [2]: 2.33; T/C untreated [3]: 2.33; T/C-CQ [4]: 1.18
80 | COc1ccc(C(=O)/C=C/c2cnc3ccccc3c2)c(OC)c1OC | 2 µM | T/C 41 [2]: 1.91; T/C untreated [3]: 1.91; T/C-CQ [4]: 0.96
81 | COc1ccc(C(=O)/C=C/c2ccc(Cl)cc2Cl)cc1 | 16 µM | –
82 | COc1ccc(C(=O)/C=C/c2ccc(Cl)cc2Cl)c(OC)c1OC | 5.4 µM | T/C 41 [2]: 0.94; T/C untreated [3]: 0.94; T/C-CQ [4]: 0.48
83 | COc1ccc(C(=O)/C=C/c2ccc(N(C)C)cc2)c(OC)c1OC | 18 µM | –
84 | COc1ccc(C(=O)/C=C/c2ccc([N+](=O)[O-])cc2)c(OC)c1 (stereo in doubt; 109) | – | IC50 [1]: 415 µM
85 | O=C(/C=C/c1cccc2ccccc12)c1ccc(O)cc1 | 39.9 µM | –
86 | COc1ccc(C(=O)/C=C/c2ccc(C)cc2)c(OC)c1OC | 25.6 µM | –
87 | COc1ccc(C(=O)/C=C/c2cccc(Cl)c2)c(OC)c1OC | 24.4 µM | –
88 | O=C(/C=C/c1ccc(F)cc1F)c1ccc(O)cc1O | 16 µM | T/C 41 [2]: 1.78; T/C untreated [3]: 1.73; T/C-CQ [4]: 1.23
89 | COc1ccc(/C=C/C(=O)c2ccc(OC)cc2)cc1 [4,4'-DIMETHOXYCHALCONE] | 21.7 µM | –

From ChEMBL document CHEMBL1134841, “Antimalarial alkoxylated and hydroxylated chalcones [corrected]: structure-activity relationship analysis” (J Med Chem, 2001)
